Laboratory results published in BindingDB's records for doi:10.1016/j.bmcl.2009.08.072 (Glaxosmithkline, 2010).

Tests used:
Presenilin-1 [1] = molecular target: T1, Presenilin-1 (Homo sapiens, UniProt P49768); experiment: Inhibition of gamma-secretase in human SHSY5Y cells expressing human recombinant APP assessed as amyloid beta42 formation by ELISA
In short: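 SH-SY5Y cells overexpressing human APP Swedish variant were incubated with compound for 48 h. Secreted Aβ42 and Aβ40 were measured by immunoassay (MSD electrochemiluminescence or AlphaLISA).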

Presenilin-1 [2] = molecular target: T1, Presenilin-1; experiment: Inhibition of gamma-secretase in human SHSY5Y cells expressing human recombinant APP assessed as amyloid beta40 formation by ELISA
In short: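 SH-SY5Y cells overexpressing human APP Swedish variant exposed to compound for 48 h; Aβ40 (and Aβ42) in the cell medium quantified by ELISA, either Meso Scale Discovery or AlphaLISA format. Compounds also cross-screened for inhibition of Notch processing.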

IC50 (Presenilin-1 [1]): 40 nM
IC50 (Presenilin-1 [2]): 40 nM
SMILES: CC(C)[C@H](O)C(=O)N[C@@H](C)C(=O)NC1C(=O)N(C)CCc2ccccc21 (stereo partly drawn) [(2S)-2-hydroxy-3-methyl-N-[(1S)-1-{[(1S)-3-methyl-2-oxo-2,3,4,5-tetrahydro-1H-3-benzazepin-1-yl]carbamoyl}ethyl]butanamide]
